Source: ChEMBL document CHEMBL1155561, “A new 2D-TLC bioautography method for the discovery of novel antifungal agents To control plant pathogens” (2000)
Activity calls are given as the source filed them. No cut-off for these calls is given here.

system: Colletotrichum fragariae; assay: Antifungal activity against Colletotrichum fragariae assessed as zone of inhibition; format: functional
Summary of the method: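 Direct 1D-TLC bioautography on glass-backed Si gel plates (activated 1 h at 100 °C). Standards were applied at […] from 5 µM ethanolic solutions (1 × 10-5 µmol/spot) and developed in 1:1 EtOAc/hexanes. Plates were sprayed three times with conidia (ca. 3 × 10^5/mL) in PDB with 0.1% agar and 0.1% Tween-80, then incubated at 24 °C with a 12 h photoperiod. Inhibition zones were measured after 4 days.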

Row | Compound | inhibition zone (IZ) | Activity
1 | O=[N+]([O-])c1c(Cl)c(Cl)c(Cl)c(Cl)c1Cl [PENTACHLORONITROBENZENE] | 5 mm2 | –
2 | c1ccc2[nH]c(-c3cscn3)nc2c1 | – | inactive
3 | CO/C=C(/C(=O)OC)c1ccccc1Oc1cc(Oc2ccccc2C#N)ncn1 [AZOXYSTROBIN] | 80 mm2 | –
4 | COC(=O)NC(=S)Nc1ccccc1NC(=S)NC(=O)OC [THIOPHANATE METHYL] | 24 mm2 | –
5 | CC(=O)O.CCCCCCCCCCCCNC(=N)N [DODINE] | 20 mm2 | –
6 | COC(=O)Nc1nc2ccccc2[nH]1 [CARBENDAZIM] | 24 mm2 | –
7 | O=CNC(N1CCN(C(NC=O)C(Cl)(Cl)Cl)CC1)C(Cl)(Cl)Cl (stereo not given) | – | inactive
8 | C=CC1(C)OC(=O)N(c2cc(Cl)cc(Cl)c2)C1=O (stereo not given) [VINCLOZOLIN] | 48 mm2 | –
9 | Nc1c(Cl)cc([N+](=O)[O-])cc1Cl [ALLISAN] | 80 mm2 | –
10 | CC(C)Oc1cccc(NC(=O)c2ccccc2C(F)(F)F)c1 | – | inactive
